{"source": "paper PMC11397428", "about": "(Science Advances, 2024)", "key": {"[1]": {"tested_on": "red blood cells (RBCs)", "assay": "Hemolysis assay", "type": "cell-based, New Zealand rabbit", "details": "3 hours, 37°C, PBS; for hemolytic activity: 256 μM, n = 9", "method_in_brief": "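Freshly drawn rabbit blood diluted tenfold in PBS. RBCs pelleted and washed eight times with PBS. Peptide stocks made in PBS at 512 μM and diluted twofold six times. RBCs incubated with peptide for 3 hours at 37°C; 1% Triton X-100 as positive control, PBS as negative control. Samples spun at 10,000 rpm for 10 min; hemolysis calculated from supernatant absorbance at 570 nm.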"}, "[2]": {"tested_on": "human bronchial epithelial cells (BEAS-2B)", "assay": "Cytocompatibility, MTT assay", "type": "cell-based", "details": "24-hour coincubation", "method_in_brief": "(§1)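 Cell lines grown with 10% FBS and 1% penicillin-streptomycin. Seeded at 1 × 10^4 cells per well and allowed 24 hours to attach. Medium then replaced with fresh medium containing test peptide at a range of concentrations. Viability read by MTT after 24 hours of co-incubation.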"}, "[3]": {"tested_on": "human embryonic kidney (HEK) 293T", "assay": "Cytocompatibility, MTT assay", "type": "cell-based", "details": "24 h, n = 9", "method_in_brief": "as §1"}, "[4]": {"tested_on": "HS-5 (human marrow stromal cells)", "assay": "Cytocompatibility, MTT assay", "type": "cell-based", "details": "24 h, n = 9", "method_in_brief": "as §1"}, "[5]": {"tested_on": "RAW264.7", "assay": "Cytocompatibility, MTT assay", "type": "cell-based, murine", "details": "24 h, n = 9", "method_in_brief": "as §1"}, "[6]": {"tested_on": "DC2.4", "assay": "Cytocompatibility, MTT assay", "type": "cell-based, murine", "details": "24 h, n = 9", "method_in_brief": "as §1"}, "[7]": {"tested_on": "multidrug-resistant Escherichia coli (MRE)", "assay": "MIC against MRE", "type": "cell-based", "details": "n = 3 biologically replicates"}, "[8]": {"assay": "Pharmacokinetic study of SPRAY-BLKR-NPs in ALI mice", "type": "in vivo, mouse"}, "[9]": {"tested_on": "healthy mice", "assay": "Immunomodulation and toxicity in healthy mice", "type": "in vivo, mouse"}, "[10]": {"tested_on": "BMDMs", "assay": "Endocytosis mode of FITC-BLKR with endocytosis inhibitors", "type": "cell-based, mouse", "details": "FITC-BLKR 16 μM, 15 min; EIPA 50 μM, CPZ 40 μM, Filipin III 5 μg ml^−1; n = 3"}, "[11]": {"tested_on": "MRE-induced ALI", "assay": "Comparison with ceftazidime in MRE-infected mice", "type": "in vivo, mouse", "details": "ceftazidime/avibactam 32/8 mg kg^−1 subcutaneous every 12 hours; n = 12"}, "[12]": {"assay": "Pulmonary biodistribution of FITC-labeled peptide, CLSM", "type": "in vivo, mouse", "details": "128 μM, 50 μl intratracheal, 1 h", "method_in_brief": "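Acute lung injury induced in BALB/c mice by intratracheal LPS (10 mg kg^−1). FITC-labelled peptide (128 μM, 50 μl) then given intratracheally, n = 3. Lungs taken 1 hour after dosing. Sections stained for CD68 (macrophages) with DAPI counterstain and imaged by confocal microscopy.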"}, "[13]": {"tested_on": "bone marrow–derived macrophages (BMDMs)", "assay": "M2 macrophage polarization of BMDMs, CD206/CD86 flow cytometry", "type": "cell-based, mouse", "details": "M1 positive control LPS 10 ng ml^−1 and IFN-γ 20 ng ml^−1"}}, "note": "Where a SMILES comes first, the peptide text is derived from it. The star is where a group is joined. Phenylacetyl(4-Ph) = O=C(Cc1ccc(-c2ccccc2)cc1)*"}
{"compound": "CC[C@H](C)[C@H](NC(=O)[C@H](CCCCN)NC(=O)[C@H](Cc1ccccc1)NC(=O)[C@H](Cc1ccccc1)NC(=O)Cc1ccc(-c2ccccc2)cc1)C(=O)N[C@H](C(=O)N[C@@H](CCCCN)C(=O)N[C@H](C(=O)N[C@@H](C)C(=O)N[C@@H](CCCCN)C(=O)O)C(C)C)[C@@H](C)CC", "note": "[BKII] ({Phenylacetyl(4-Ph)}-FFKIIKVAK-OH)", "values": [{"measurement": "hemolytic activity", "setting": "[1]", "value": "no detectable hemolytic activity"}, {"measurement": "cytotoxicity toward BEAS-2B", "setting": "[2]", "value": "no notable cytotoxicity"}]}
{"compound": "CC(C)C[C@H](NC(=O)[C@H](Cc1ccccc1)NC(=O)[C@H](Cc1ccccc1)NC(=O)Cc1ccc(-c2ccccc2)cc1)C(=O)N[C@@H](CCCCN)C(=O)N[C@@H](CCCNC(=N)N)C(=O)N[C@H](C(=O)N[C@@H](Cc1c[nH]c2ccccc12)C(=O)N[C@@H](CCCCN)C(=O)N[C@@H](CCCNC(=N)N)C(=O)O)C(C)C", "note": "[BLKR] ({Phenylacetyl(4-Ph)}-FFLKRVWKR-OH)", "values": [{"measurement": "hemolytic activity", "setting": "[1]", "value": "no detectable hemolytic activity"}, {"measurement": "cytotoxicity toward BEAS-2B", "setting": "[2]", "value": "no notable cytotoxicity"}, {"measurement": "cytotoxicity, HEK 293T", "setting": "[3]", "value": "no significant cytotoxicity"}, {"measurement": "cytotoxicity, HS-5", "setting": "[4]", "value": "no significant cytotoxicity"}, {"measurement": "cytotoxicity, RAW264.7", "setting": "[5]", "value": "no significant cytotoxicity"}, {"measurement": "cytotoxicity, DC2.4", "setting": "[6]", "value": "no significant cytotoxicity"}, {"measurement": "MIC against MRE", "setting": "[7]", "value": 16, "unit": "µM"}, {"measurement": "BLKR left in entire respiratory tract", "setting": "[8]; ALI mice, single dose 18.42 μg per mouse, 12 hours after administration", "value": "~10", "unit": "%"}, {"measurement": "pulmonary area under the curve relative to kidney", "setting": "[8]; within 24 hours", "value": "> 154.13", "unit": "times"}, {"measurement": "pulmonary area under the curve relative to liver", "setting": "[8]; within 24 hours", "value": "more than 47.90 times"}, {"measurement": "monocyte infiltration in the alveolar site, histology", "setting": "[9]; 128 or 256 μM, 50 μl twice", "value": "no monocyte infiltration was observed"}, {"measurement": "inflammatory cell infiltration in lung, histology", "setting": "[9]; 512 or 1204 μM", "value": "inflammatory cell infiltration occurred in lung"}, {"measurement": "monocyte percentage in peripheral blood", "setting": "[9]; all the tested concentrations, n = 3", "value": "no elevation of monocyte percentage"}]}
{"compound": "CC[C@H](C)[C@H](NC(=O)[C@H](CC(C)C)NC(=O)[C@H](CCCNC(=N)N)NC(=O)[C@H](Cc1ccccc1)NC(=O)[C@H](Cc1ccccc1)NC(=O)Cc1ccc(-c2ccccc2)cc1)C(=O)N[C@@H](CCCNC(=N)N)C(=O)N[C@@H](Cc1ccc(O)cc1)C(=O)N[C@@H](CCSC)C(=O)N[C@@H](C)C(=O)N[C@@H](CCCCN)C(=O)O", "note": "[BRLI] ({Phenylacetyl(4-Ph)}-FFRLIRYMAK-OH)", "values": [{"measurement": "hemolysis rate", "setting": "[1]; 128 μM", "value": 7.49, "unit": "%"}]}
{"compound": "CN(C)CCCN1c2ccccc2Sc2ccc(Cl)cc21", "note": "[CPZ, chlorpromazine]", "values": [{"measurement": "loss of BLKR uptake quantified by FITC intensity", "setting": "[10]", "value": 24.47, "unit": "%"}]}
{"compound": "CC(C)(O/N=C(\\C(=O)N[C@@H]1C(=O)N2C(C(=O)[O-])=C(C[n+]3ccccc3)CS[C@H]12)c1csc(N)n1)C(=O)O", "note": "[Ceftazidime]", "values": [{"measurement": "2-day survival rate", "setting": "[11]", "value": 58.3, "unit": "%"}]}
{"compound": "CCN(c1nc(N)c(C(=O)NC(=N)N)nc1Cl)C(C)C", "note": "[EIPA, ethyl-isopropyl-amiloride]", "values": [{"measurement": "loss of BLKR uptake quantified by FITC intensity", "setting": "[10]", "value": 22.14, "unit": "%"}]}
{"compound": "CCCCC[C@@H](O)[C@H]1C(=O)O[C@H](C)[C@@H](O)/C=C/C=C/C=C/C=C/C=C(\\C)[C@@H](O)C[C@H](O)C[C@H](O)C[C@H](O)C[C@H](O)C[C@H](O)C[C@@H]1O", "note": "[Filipin III]", "values": [{"measurement": "loss of BLKR uptake quantified by FITC intensity", "setting": "[10]", "value": 43.01, "unit": "%"}]}
{"compound": "CC(C)C[C@H](N)C(=O)N[C@@H](CCCCN)C(=O)N[C@@H](CCCNC(=N)N)C(=O)N[C@H](C(=O)N[C@@H](Cc1c[nH]c2ccccc12)C(=O)N[C@@H](CCCCN)C(=O)N[C@@H](CCCNC(=N)N)C(=O)O)C(C)C", "note": "[LKR] (H-LKRVWKR-OH)", "values": [{"measurement": "accumulation in injured lung tissue", "setting": "[12]", "value": "extremely little accumulation"}]}
{"compound": "lipopolysaccharide [LPS]", "values": [{"measurement": "CD86+ macrophage in the total population", "setting": "[13]", "value": "more than 80%"}]}
